Results taken from ChEMBL document CHEMBL2146426, “Antitubercular nitrofuran isoxazolines with improved pharmacokinetic properties” (Bioorg Med Chem, 2012).
Values after ≈ are worked out from the molar mass of the structure shown.

What was measured:
[1] = organism: Rattus norvegicus; assay: Clearance in rat; format: ADME, organism-based; conditions: in vivo
[2] = organism: Rattus norvegicus; assay: Half life in rat; format: ADME, organism-based; conditions: in vivo
[3] = Oral bioavailability in rat; format: ADME, organism-based; conditions: in vivo
[4] = Volume of distribution in rat; format: ADME, organism-based; conditions: in vivo
Procedure, shortened: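 Plasma concentration–time data from rats (n=5) after IV 10 mg/kg or oral 100 mg/kg. Samples taken 0.25–48 h and measured by LC-MS/MS. Non-compartmental analysis; Vd calculated as AUMC0-∞ × dose divided by the square of AUC0-∞.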

[5] = Drug excretion in rat urine; format: ADME; conditions: read-out: Drug excretion
[6] = Cmax in rat at 10 mg/kg, iv; format: ADME, organism-based; parameters: dose 10 mg/kg, route intravenous; conditions: in vivo
Procedure, shortened: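 Rats (n=5) given 10 mg/kg IV via femoral vein catheter. Vehicle was 2% ethanol/saline or 30% DMSO/30% propylene glycol/20% PEG 3000/20% saline, depending on compound. Serial plasma sampled 0–48 h and assayed by LC-MS/MS after acetonitrile precipitation. Cmax read by visual inspection of the concentration–time curve.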

[7] = AUC (0 to infinity) in rat at 10 mg/kg, iv; format: ADME, organism-based; parameters: time infinity, dose 10 mg/kg, route intravenous; conditions: plasma
Procedure, shortened: (§1)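 Rats, n=5, given 10 mg/kg IV via femoral vein catheter. Vehicle was 2% ethanol/saline or 30% DMSO/30% propylene glycol/20% PEG 3000/20% saline, depending on compound. Plasma sampled 0–48 h and urine collected in intervals to 48 h; both assayed by LC-MS/MS after acetonitrile precipitation. Non-compartmental analysis: CL = dose/AUC0-∞; fe = cumulative unchanged urinary amount/dose.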

[8] = Half life in human liver microsomes; format: ADME, Microsome
[9] = Drug excretion in Sprague-Dawley rat urine at 10 mg/kg, iv; format: ADME, organism-based; parameters: dose 10 mg/kg, route intravenous; conditions: read-out: Drug excretion; procedure, shortened: as §1
[10] = test system: Bacillus anthracis; assay: Antibacterial activity against Bacillus anthracis Sterne 34F2 after overnight incubation by microbroth dilution technique; format: functional
Procedure, shortened: (§2)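 Non-mycobacterial strains: two-fold serial dilutions in broth by CLSI microbroth dilution. Inoculum about 10^5 cfu/mL; top final drug concentration 200 µg/mL. Aerobic incubation at 37°C overnight. MIC read visually as the lowest concentration with no visible growth.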

[11] = test system: Bacillus subtilis; assay: Antibacterial activity against Bacillus subtilis ATCC 23857 after overnight incubation by microbroth dilution technique; format: functional; procedure, shortened: as §2
[12] = test system: Escherichia coli; assay: Antibacterial activity against Escherichia coli K12 after overnight incubation by microbroth dilution technique; format: functional; conditions: K-12; procedure, shortened: as §2
[13] = Half life in Sprague-Dawley rat at 10 mg/kg, iv; format: ADME, organism-based; parameters: dose 10 mg/kg, route intravenous; conditions: in vivo; procedure, shortened: as §1
[14] = test system: Staphylococcus aureus; assay: Antibacterial activity against Staphylococcus aureus ATCC 29213 after overnight incubation by microbroth dilution technique; format: functional
Procedure, shortened: (§3)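 Two-fold serial broth dilutions per CLSI; inoculum about 10^5 CFU/mL; top final drug concentration 200 µg/mL; incubated aerobically overnight at 37°C. MIC read visually as the lowest concentration with no visible growth.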

[15] = Apparent permeability of the compound from apical to basal side of human Caco2 cells at 50 umol/L after 2 hrs by UPLC/MS analysis; format: ADME, cell-based; conditions: Caco-2
Procedure, shortened: (§4)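 Caco-2 monolayers grown 7 days on Transwell inserts, washed with HBSS/HEPES pH 7.4. Compound at 50 µmol/L added apically or basolaterally, then 2 h at 37°C. Receiver side sampled and quantified by UPLC/MS. Papp = (dQ/dt)/(A×C0), triplicates.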

[16] = Plasma protein binding in mouse at 10 uM after 4 hrs by LC/MS analysis; format: ADME, cell-free; conditions: read-out: PPB (converted)
Procedure, shortened: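 Compound at 10 µM (0.1% DMSO) in mouse or human plasma. Rapid equilibrium dialysis (MWCO 8K) against DPBS pH 7.4, 4 h at 37°C with orbital shaking. Both chambers matrix-matched, precipitated with acetonitrile containing warfarin internal standard, quantified by LC–MS. %Free = buffer/plasma × 100; %Bound = 100 − %Free.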

[17] = test system: Vero; assay: Cytotoxicity against african green monkey Vero cells after 72 hrs by MTT assay; format: cell-based; conditions: Chlorocebus sabaeus
Procedure, shortened: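 Vero cells in DMEM with 10% FBS, seeded at ~10% confluency and left to adhere overnight. Two-fold serial dilutions applied for 72 h at 37°C, 5% CO2. MTT read-out at 570 nm after overnight solubilization.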

[18] = test system: Rattus norvegicus; assay: Toxicity in Sprague-Dawley rat assessed as mortality at 100 mg/kg, po; format: organism-based; parameters: dose 100 mg/kg, route oral; conditions: in vivo
Procedure, shortened: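 Observed during rat oral pharmacokinetic study (n=5). Overnight-fasted animals, water ad libitum, received 100 mg/kg by oral gavage. Vehicle was compound-dependent: 2% methanol (sonicated), 60:40 PEG 3000/water, or 10% vitamin E TPGS. Animals followed with sampling to 48 h.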

[19] = Cmax in Sprague-Dawley rat at 10 mg/kg, iv; format: ADME, organism-based; parameters: dose 10 mg/kg, route intravenous; conditions: in vivo; procedure, shortened: as §1
[20] = test system: Streptococcus pyogenes; assay: Antibacterial activity against Streptococcus pyogenes ATCC 700294 after overnight incubation by microbroth dilution technique; format: functional; procedure, shortened: as §3
[21] = Apparent permeability of the compound from basal to apical side of human Caco2 cells at 50 umol/L after 2 hrs by UPLC/MS analysis; format: ADME, cell-based; conditions: Caco-2; procedure, shortened: as §4
[22] = test system: Rattus norvegicus; assay: Toxicity in Sprague-Dawley rat assessed as mortality at 10 mg/kg, iv; format: organism-based; parameters: dose 10 mg/kg, route intravenous; conditions: in vivo
Procedure, shortened: (§5)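 Observed during rat IV pharmacokinetic study (n=5). Single 10 mg/kg dose via femoral vein catheter, flushed with heparinized locking solution. Vehicle was 2% ethanol/saline or 30% DMSO/30% propylene glycol/20% PEG 3000/20% saline. Animals followed with serial blood sampling to 48 h.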

[23] = Solubility of the compound at pH 7.4 after 18 hrs by UV spectrometry; format: physicochemical; conditions: buffer, pH 7.4, 18 h
Procedure, shortened: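 10 mM DMSO stocks diluted 100-fold in system solution buffer pH 7.4 and held 18 h at room temperature. Filtered, diluted 1:1 with isopropanol and measured by UV (230–500 nm). Compared against a 600-fold diluted reference in buffer/isopropanol. Triplicates.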

[24] = Volume of distribution in Sprague-Dawley rat at 10 mg/kg, iv; format: ADME, organism-based; parameters: dose 10 mg/kg, route intravenous; conditions: in vivo; procedure, shortened: as §1
[25] = test system: Streptococcus pneumoniae; assay: Antibacterial activity against Streptococcus pneumoniae DAW27 after overnight incubation by microbroth dilution technique; format: functional; procedure, shortened: as §3
[26] = test system: Enterococcus faecalis; assay: Antibacterial activity against Enterococcus faecalis ATCC 3186 after overnight incubation by microbroth dilution technique; format: functional; procedure, shortened: as §3
[27] = test system: Rattus norvegicus; assay: Oral bioavailability in Sprague-Dawley rat at 100 mg/kg; format: ADME, organism-based; conditions: in vivo
Procedure, shortened: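 Fasted rats, n=5, dosed 100 mg/kg by oral gavage. Vehicle was 2% methanol, 60:40 PEG 3000/water or 10% vitamin E TPGS, depending on compound. Plasma sampled to 48 h and assayed by LC-MS/MS. F = (AUCoral×DoseIV)/(AUCIV×Doseoral), referenced to 10 mg/kg IV.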

[28] = test system: Mycobacterium tuberculosis; assay: Antitubercular activity against Mycobacterium tuberculosis after 7 to 14 days by microbroth dilution technique; format: functional
Procedure, shortened: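 M. tuberculosis: CLSI microbroth dilution using two-fold serial drug dilutions in broth. Inoculum about 10^6 CFU/mL; top final concentration 200 µg/mL. Incubated aerobically at 37°C for 7 or 14 days. MIC taken as the lowest concentration preventing visible growth by eye.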

[29] = test system: Rattus norvegicus; assay: Toxicity in Sprague-Dawley rat assessed as seizures at 10 mg/kg, iv; format: organism-based; parameters: dose 10 mg/kg, route intravenous; conditions: in vivo; procedure, shortened: as §5
[30] = Clearance in Sprague-Dawley rat at 10 mg/kg, iv; format: ADME, organism-based; parameters: dose 10 mg/kg, route intravenous; conditions: in vivo; procedure, shortened: as §1
[31] = Efflux ratio of apparent permeability from basal to apical side to apical to basal side of human Caco2 cells; conditions: Caco-2
[32] = AUC (0 to infinity) in Sprague-Dawley rat at 10 mg/kg, iv; format: ADME, organism-based; parameters: time infinity, dose 10 mg/kg, route intravenous; conditions: plasma; procedure, shortened: as §1
[33] = Half life in mouse liver microsomes; format: ADME, Microsome
Procedure, shortened: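 Mouse liver microsomes at 0.6381 mg/mL protein in 0.1 M potassium phosphate pH 7.4 with EDTA. Reaction started with NADPH regenerating system at 37°C; six time points including 0, triplicate wells. Quenched in cold acetonitrile with warfarin internal standard, analysed by LC–MS. Half-life from a first-order least-squares fit.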

CC1COc2c(N3CCN(C)CC3)c(F)cc3c(=O)c(C(=O)O)cn1c23 (stereo not drawn) [OFLOXACIN] gave a CL [1] of 14.3 mL/min/kg, a t1/2 [2] of 90 min and a bioavailability [3] of 78%. The Vd [4] was 0.99 L/kg, the dose excreted [5] was 46% and the Cmax [6] was 10900 ng/mL. The AUC(0-inf) [7] was 6100 ng·h/mL.
O=[N+]([O-])c1ccc(C2=NOC(c3ccc(N4CCCCC4)cc3)C2)o1 (stereo not drawn) showed a half-life [8] of 28.2 min, a dose excreted [9] of 0% and an MIC [10] greater than 200 µg/mL. It also gave an MIC [11] of 50 µg/mL (≈ 146 µM), an MIC [12] greater than 200 µg/mL and a half-life [13] of 167 min. For the same compound, the MIC [14] was 12.5 µg/mL (≈ 36.6 µM), the Papp A→B at 2 h, 50 µM [15] was 7.61 ×10⁻⁶ cm/s and the fraction unbound at 4 h, 10 µM [16] was 0.012. For the same compound, the IC50 [17] was 2.5 µg/mL (≈ 7.32 µM), the Activity [18] was “Non-toxic” and the Cmax [19] was 2280 ng/mL. For the same compound, the MIC [20] was 100 µg/mL (≈ 293 µM), the Papp B→A at 2 h, 50 µM [21] was 10.3 ×10⁻⁶ cm/s and the Activity [22] was “Non-toxic”. The solubility [23] was 1.1 µg/mL (≈ 3.22 µM), the Vd [24] was 10.9 L/kg and the MIC [25] was 200 µg/mL (≈ 586 µM). The MIC [26] was greater than 200 µg/mL, the F [27] was 29.4% and the MIC [28] was 6 µg/mL (≈ 17.6 µM). For the same compound, the Activity [29] was “Non-toxic”, the clearance [30] was 62.8 mL/min/kg and the efflux ratio [31] was 1.35. The AUC(0-inf) [32] was 2750 ng·h/mL and the half-life [33] was 46.8 min.
